ASAP1 GAP inh: inhibitors of human ASAP1 ArfGAP activity; Q9ULH1; ASAP1-stimulated ARF1 GTP hydrolysis, GDP FP detection; inhibition, % at 16.5 µM; actives 0.19% (n = 360,000); AID 624377; in the data active means inhibition above about 25%;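 further: 0% = vehicle with enzyme and substrate and 100% = no enzyme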
Target sequence (Q9ULH1 325-724 limits assumed): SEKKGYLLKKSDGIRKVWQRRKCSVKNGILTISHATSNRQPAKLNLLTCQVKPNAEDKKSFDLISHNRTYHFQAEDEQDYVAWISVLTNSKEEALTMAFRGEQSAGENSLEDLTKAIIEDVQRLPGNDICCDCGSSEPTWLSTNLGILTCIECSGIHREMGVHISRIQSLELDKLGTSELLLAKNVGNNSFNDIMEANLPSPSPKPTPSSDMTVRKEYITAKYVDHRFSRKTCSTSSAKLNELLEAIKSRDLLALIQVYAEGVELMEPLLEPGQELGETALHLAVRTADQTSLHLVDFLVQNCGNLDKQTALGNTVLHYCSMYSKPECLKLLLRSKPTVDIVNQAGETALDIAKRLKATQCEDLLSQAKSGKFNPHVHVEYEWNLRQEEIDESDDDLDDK
ARFGAP1 inhibitor: inhibits rat ARF GTPase activating protein 1 | AID 651572 | Arfgap1-stimulated ARF1 GTP hydrolysis, GDP FP detection | actives 0.26% (n = 360,000) | inhibition, % at 16.5 µM | Q62848;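 active means inhibition above a per-plate limit, mean inhibition of low control wells plus 3 SD, cut at about 25% in these data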;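 further: 0% = DMSO wells with enzyme and 100% = wells lacking Arfgap1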
Target sequence (Q62848 1-136 limits assumed): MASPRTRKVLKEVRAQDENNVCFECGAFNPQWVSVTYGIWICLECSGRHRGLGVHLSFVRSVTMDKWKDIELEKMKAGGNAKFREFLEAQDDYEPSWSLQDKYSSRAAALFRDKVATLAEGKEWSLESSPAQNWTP
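Assay system: Rat Arfgap1 GAP domain (His6, aa 1-136), purified enzyme | Buffer or medium: HEPES 25 mM pH 7.5, NaCl 150 mM, MgCl2, DTT | Schedule: GTP hydrolysis reaction 2 h at 25 °C | Signal: FP of antibody-bound GDP Alexa 633 tracer, ex 620/em 688 nm | Measure: Percent inhibition of Arfgap1-stimulated GTP hydrolysis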
Rin1 Abl inh: blocks binding of human Rin1 to Abl | P00519+Q13671 | AID 588664 | actives 0.4% (n = 360,000) | inhibition, % at 7.35 µM | TR-FRET Rin1/Abl binding, biochemical; in the data active means inhibition above about 5%, passing the limit was not always enough
GalR3 antagonist: blocks the human galanin receptor 3; O60755; HEK293 GalR3-CNG cAMP membrane potential fluorescence; galR3 body fused to GalR1 C-terminus; inhibition, % at 3 µM; actives 0.44% (n = 360,000); AID 651719;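 active means inhibition above the screen-wide average plus 3 SD, cut at about 13% in these data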;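 further: forskolin and galanin both at EC90 stimulate the cells; cAMP rise reported by CNG channel membrane potential dye signal; 0% = forskolin plus galanin with DMSO and 100% = forskolin alone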
GalR3 conf: confirmation of human galanin receptor 3 antagonists. HEK293 GalR3 CNG cAMP biosensor, membrane potential fluorescence; galR3 fused to GalR1 carboxy tail; challenged with forskolin and galanin at EC90. actives 59% (n = 1,600). shares compounds with GalR3 antagonist. inhibition, % at 3 µM;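 active means inhibition above the primary screen's cutoff, the mean inhibition of all screened compounds plus 3 SD, cut at about 13% in these data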;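 further: 0% = forskolin plus galanin and 100% = forskolin alone with DMSO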
CNG parental: counter-screen for GalR3 antagonists: nonspecific agonists in parental HEK-CNG cells. shares compounds with GalR3 antagonist. actives 10% (n = 1,600). activation, % at 3 µM. HEK293-CNG parental cells, cAMP membrane potential fluorescence; normalised: DMSO wells 0%, forskolin wells 100%. AID 652268; in the data active means activation above about 1.3%
* marks the source's active call; other numbers are inactive results; nt = no result shown. This is a sample that favours compounds with a hit; in the whole collection about 1.2% have one here.

SMILES	ASAP1 GAP inh	ARFGAP1 inhibitor	Rin1 Abl inh	GalR3 antagonist	GalR3 conf	CNG parental
CC1=NN(c2ccccc2)C(=O)/C1=C/c1cccs1	1.2	-15.2	-0.6	-1.1	nt	nt
CCOC(=O)/C(C#N)=C/c1cn(CCC(=O)O)nc1-c1ccccc1	0.9	7.5	1.2	-4.3	nt	nt
Cc1cc(C)cc(OCC(O)CN2CCC(CN3C(=O)c4cccc5cccc(c45)C3=O)CC2)c1 (stereo not given)	-8.1	1.9	-4.4	28.5*	20.5*	8.2*
Cc1ccc(NC(=S)Nc2ccc(-c3nnc4n3CCCCC4)cc2)cc1C	-11.5	-1.8	nt	-0.9	nt	nt
N#Cc1cc(-c2ccccc2)oc1NC(=O)c1ccco1	6.5	7.0	0.8	29.3*	15.6*	0.3
CCOC(=O)C1=C(C(=O)OCC)C2N(Cc3ccc(Br)cc3)c3ccccc3[C@@]23C[C@@H](C(=O)OC)N(S(=O)(=O)c2ccc(F)cc2)C3=N1 (stereo not given in full)	9.5	1.2	nt	-4.3	nt	nt
Cc1sc2ncnc(NCC3COc4ccccc4O3)c2c1C (stereo not given)	10.1	3.1	1.8	100.2*	105.1*	0.3
COc1ccc(C2c3cc(OC)c(OC)cc3CC3C(=O)OCC32)cc1OC (stereo not given)	8.9	5.5	2.6	62.0*	65.1*	0.0
Cc1ccc(CN2CC(N3CCC[C@@H]3C)CS2(=O)=O)cc1 (stereo not given in full)	-3.6	-1.6	nt	-4.8	nt	nt
C[C@@H]1CN(c2ccc(N3CCNC[C@@H]3C)cc2C#N)CCN1Cc1ccccc1	-5.9	4.8	nt	-8.3	nt	nt
CC(C)Nc1nc(Cl)nc(N(C#N)CN2C(=O)c3ccccc3C2=O)n1	-11.9	-5.1	-0.6	15.7*	1.2	0.6
CCc1nc(C)cn1S(=O)(=O)c1cc(C)c(OC)c(C)c1C	-12.0	1.8	-2.5	26.1*	82.4*	0.5
COc1cccc(NC(=S)N(CCCN2CCCC2)Cc2ccco2)c1	4.0	-12.5	3.4	21.0*	1.3	0.5
CCc1ccc(NC(=O)CSc2nnc(-c3n[nH]c4ccccc34)n2-c2ccccc2)cc1	15.8	-3.1	-2.7	-1.6	nt	nt
O=C(O)c1ccc(NS(=O)(=O)c2cccc(C(=O)Nc3ccccc3[N+](=O)[O-])c2)cc1	5.1	0.8	-1.1	-3.5	nt	nt
CC(=O)Nc1ccc(NC2=C/C(=N/S(=O)(=O)c3cccs3)c3ccccc3C2=O)cc1	19.7	8.6	3.5	-6.5	nt	nt
CN(C)C(=O)c1ccc(NC(=O)c2cc(-c3ccco3)nc3ccccc23)cc1	-8.8	-3.2	2.2	-2.5	nt	nt
COc1cccc(/C=C/C(=O)OCC(=O)Nc2nnc(-c3ccccc3)o2)c1OC	-8.8	2.4	3.5	12.6*	1.9	0.7
c1ccc(CNc2ncnc3sccc23)cc1	6.6	0.0	-0.5	-6.7	nt	nt
CCCN(CC(=O)Nc1ccc(Cl)cc1Cl)Cc1cc(=O)n2ccsc2n1	2.3	-11.3	2.3	17.0*	23.8*	0.3
Cc1cc(=O)oc2c(C)c(OCC(=O)NC3CC(C)(C)NC(C)(C)C3)ccc12	7.6	-0.5	1.1	-8.0	nt	nt
O=C(CNSc1ccc([N+](=O)[O-])cc1[N+](=O)[O-])OCc1ccccc1	13.3	-2.5	nt	-2.8	nt	nt
CCN1/C(=C/c2sc(-c3ccccc3C)c[n+]2C)Sc2ccccc21	-2.3	3.9	-2.6	50.5*	72.2*	2.2*
COc1ccc(S(=O)(=O)N2CCCCC2)cc1N(C)S(=O)(=O)c1ccccc1	-8.0	4.7	-0.7	-3.7	nt	nt
COc1ccccc1NC(=O)CCSc1nnc(-c2ccncc2)o1	7.1	13.4	1.6	-1.9	nt	nt
SMILES	ASAP1 GAP inh	ARFGAP1 inhibitor	Rin1 Abl inh	GalR3 antagonist	GalR3 conf	CNG parental
C[C@H](CO)N1C[C@H](C)[C@@H](CN(C)C(=O)Nc2cccc(F)c2)OCc2cn(nn2)CCCC1=O	-12.2	-2.5	nt	0.5	nt	nt
CC(C)C(=O)NC(c1ccc([N+](=O)[O-])cc1)c1c(O)ccc2ccccc12 (stereo not given)	-6.8	-1.1	-1.0	-7.2	nt	nt
CC1(C(=O)NC(=S)NNC(=O)c2ccncc2)CCCCC1	-9.2	-1.0	-4.5	0.8	nt	nt
CCOC(=O)C1(Cc2cccc(OC)c2)CCN(CCO)CC1	-6.4	-4.7	1.0	18.4*	9.0	0.7
O=C(COC(=O)c1ccc([N+](=O)[O-])s1)NC(c1ccccc1)c1ccccc1	-2.1	-11.0	1.6	21.8*	-0.5	0.1
Nc1nc(-c2ccc3c(c2)OCCO3)cs1	2.6	-8.1	-1.6	23.2*	29.3*	0.3
CC1CC(=O)NN=C1c1ccc(NCCO)c([N+](=O)[O-])c1 (stereo not given)	-2.8	-1.5	-12.9	64.3*	71.2*	-0.2
Cn1nc(C(C)(C)C)cc1C(=O)NCc1ccc2c(c1)OCO2	4.6	0.6	3.6	105.3*	107.8*	-0.5
OC(c1ccc(F)cc1)c1nc(-c2ccncc2)cs1 (stereo not given)	6.9	0.4	0.2	13.3*	31.7*	-0.5
COC(C[C@H]1O[C@H]1[C@H](O)[C@H](C)OCc1ccccc1)OC	3.1	8.6	1.3	nt	0.8	0.3
COc1ccc(NS(=O)(=O)c2ccc(NC(=O)c3ccc(CN4CCOCC4)cc3)cc2)cc1	-4.8	5.6	1.4	88.7*	118.2*	-1.0
COc1cccc(OCC(O)CN2CCC(CN3C(=O)c4cccc5cccc(c45)C3=O)CC2)c1 (stereo not given)	8.1	7.3	-11.4	-9.5	nt	nt
CC(=O)C1=C(C)N(Cc2ccc(F)cc2)C(=S)NC1c1ccc(Cl)cc1 (stereo not given)	-4.5	10.7	nt	-4.1	nt	nt
O=C(NC1CCCCC1c1ccccc1)c1ccccc1 (stereo not given)	-8.5	3.3	4.9	16.0*	4.3	-0.3
CC(C)N(C[C@@H]1CSCCS(=O)(=O)N1)C(C)C	16.3	1.3	nt	-5.8	nt	nt
CCOC(=O)N(C)[C@H]1C[C@H]2c3cc(-c4ccccc4C)ccc3CCN2C[C@H]1[C@H](C)O	-1.0	4.7	nt	95.0*	1.7	0.1
COc1ccc(CC(=O)Nc2cccc(S(=O)(=O)N3CCCCCC3)c2)cc1OC	10.4	0.8	3.8	104.5*	99.2*	-0.8
N#Cc1cccnc1N1CCN(C(=O)c2cccc3c2C(=O)c2ccc(Cl)cc2S3(=O)=O)CC1	-7.5	0.1	1.7	23.3*	29.8*	0.2
O=C(CSc1ccccc1)Nc1nc2ccccc2[nH]1	-7.6	9.6	-2.1	-3.6	nt	nt
O=C(Cn1nc(-c2ccccc2)c2ccccc2c1=O)Nc1ccc(O)cc1	-1.9	-1.1	-2.4	13.7*	0.7	-1.1
OC1OC2COC(c3ccccc3)OC2C(O)C1O (stereo not given)	13.2	5.8	nt	-6.4	nt	nt

Assay outcomes deposited in PubChem BioAssay by The Scripps Research Institute Molecular Screening Center.
